In ChEMBL document CHEMBL4118063, “Design, synthesis and evaluation of aromatic heterocyclic derivatives as potent antifungal agents” (Eur J Med Chem, 2017):
Values after ≈ are worked out from the molar mass of the structure shown.

Test system: Candida tropicalis
Assay: Antifungal activity against Candida tropicalis cgmcc 2.3739 by broth microdilution method
Format: functional
How it was run: (§1)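 Serial twofold-style dilution in growth medium per NCCLS broth microdilution guidelines. Compounds dissolved in DMSO before dilution. Fluconazole and itraconazole served as positive controls. MIC was read as the lowest concentration that prevents visible fungal growth.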

Row | SMILES | MIC [µg/mL]
1 | CC(C)OC(=O)[C@H](Cn1ccnc1)NC(=O)c1csc(-c2ccccc2)n1 | > 16
2 | Cc1ccc(-c2cc(C(=O)N[C@@H](Cn3ccnc3)C(=O)OCC(C)C)no2)cc1 | 0.0312 (≈ 0.0788 µM)
3 | CC(C)OC(=O)[C@H](Cn1ccnc1)NC(=O)c1cc(-c2ccccc2)on1 | 0.0625 (≈ 0.17 µM)
4 | CC(C)COC(=O)[C@H](Cn1ccnc1)NC(=O)c1ccc(-c2ccccc2)s1 | 0.125 (≈ 0.314 µM)
5 | CC(C)OC(=O)[C@H](Cn1ccnc1)NC(=O)c1ccc(-c2ccccc2)s1 | 1 (≈ 2.61 µM)
6 | CC(C)COC(=O)[C@H](Cn1ccnc1)NC(=O)c1csc(-c2ccccc2)n1 | > 16
7 | CC(C)COC(=O)[C@H](Cn1ccnc1)NC(=O)c1ccc(-c2ccccc2)o1 | 4 (≈ 10.5 µM)
8 | CC(C)OC(=O)[C@H](Cn1ccnc1)NC(=O)c1cnc(-c2ccccc2)nc1 | 0.0625 (≈ 0.165 µM)
9 | CC(C)OC(=O)[C@H](Cn1ccnc1)NC(=O)c1ccc(-c2ccccc2)o1 | 8 (≈ 21.8 µM)
10 | CC(C)OC(=O)[C@H](Cn1ccnc1)NC(=O)c1nc(-c2ccccc2)cs1 | 0.0625 (≈ 0.163 µM)
11 | CC(C)OC(=O)[C@H](Cn1ccnc1)NC(=O)c1cc(-c2ccc(F)cc2)on1 | 0.0312 (≈ 0.0809 µM)
12 | CC(C)COC(=O)[C@H](Cn1ccnc1)NC(=O)c1cc(-c2ccc(Br)cc2)on1 | 0.0312 (≈ 0.0677 µM)
13 | CC(C)COC(=O)[C@H](Cn1ccnc1)NC(=O)c1cnc(-c2ccccc2)nc1 | 0.125 (≈ 0.318 µM)
14 | Cc1cc(C(=O)N[C@@H](Cn2ccnc2)C(=O)OC(C)C)nn1-c1ccccc1 | 4 (≈ 10.5 µM)
15 | CCC(C)n1ncn(-c2ccc(N3CCN(c4ccc(OCC5COC(Cn6cncn6)(c6ccc(Cl)cc6Cl)O5)cc4)CC3)cc2)c1=O (stereo not given) [ITRACONAZOLE] | 0.0312 (≈ 0.0443 µM)

Test system: Candida albicans
Assay: Antifungal activity against Candida albicans ATCC SC5314 by broth microdilution method
Format: functional
How it was run: as §1

Row | SMILES | MIC [µg/mL]
16 | CC(C)OC(=O)[C@H](Cn1ccnc1)NC(=O)c1csc(-c2ccccc2)n1 | > 16
17 | Cc1ccc(-c2cc(C(=O)N[C@@H](Cn3ccnc3)C(=O)OCC(C)C)no2)cc1 | 0.125 (≈ 0.315 µM)
18 | CC(C)OC(=O)[C@H](Cn1ccnc1)NC(=O)c1cc(-c2ccccc2)on1 | 0.25 (≈ 0.679 µM)
19 | CC(C)COC(=O)[C@H](Cn1ccnc1)NC(=O)c1ccc(-c2ccccc2)s1 | 2 (≈ 5.03 µM)
20 | CC(C)OC(=O)[C@H](Cn1ccnc1)NC(=O)c1ccc(-c2ccccc2)s1 | 8 (≈ 20.9 µM)
21 | CC(C)COC(=O)[C@H](Cn1ccnc1)NC(=O)c1csc(-c2ccccc2)n1 | > 16
22 | CC(C)COC(=O)[C@H](Cn1ccnc1)NC(=O)c1ccc(-c2ccccc2)o1 | > 16
23 | CC(C)OC(=O)[C@H](Cn1ccnc1)NC(=O)c1cnc(-c2ccccc2)nc1 | 0.25 (≈ 0.659 µM)
24 | CC(C)OC(=O)[C@H](Cn1ccnc1)NC(=O)c1ccc(-c2ccccc2)o1 | > 16
25 | CC(C)OC(=O)[C@H](Cn1ccnc1)NC(=O)c1nc(-c2ccccc2)cs1 | > 16
26 | CC(C)OC(=O)[C@H](Cn1ccnc1)NC(=O)c1cc(-c2ccc(F)cc2)on1 | 1 (≈ 2.59 µM)
27 | CC(C)COC(=O)[C@H](Cn1ccnc1)NC(=O)c1cc(-c2ccc(Br)cc2)on1 | 0.0312 (≈ 0.0677 µM)
28 | CC(C)COC(=O)[C@H](Cn1ccnc1)NC(=O)c1cnc(-c2ccccc2)nc1 | 0.25 (≈ 0.635 µM)
29 | Cc1cc(C(=O)N[C@@H](Cn2ccnc2)C(=O)OC(C)C)nn1-c1ccccc1 | > 16
30 | CCC(C)n1ncn(-c2ccc(N3CCN(c4ccc(OCC5COC(Cn6cncn6)(c6ccc(Cl)cc6Cl)O5)cc4)CC3)cc2)c1=O (stereo not given) [ITRACONAZOLE] | 0.0312 (≈ 0.0443 µM)

Test system: Cryptococcus neoformans
Assay: Antifungal activity against Cryptococcus neoformans cgmcc 2.3161 by broth microdilution method
Format: functional
How it was run: as §1

Row | SMILES | MIC [µg/mL]
31 | CC(C)OC(=O)[C@H](Cn1ccnc1)NC(=O)c1csc(-c2ccccc2)n1 | > 16
32 | Cc1ccc(-c2cc(C(=O)N[C@@H](Cn3ccnc3)C(=O)OCC(C)C)no2)cc1 | 0.5 (≈ 1.26 µM)
33 | CC(C)OC(=O)[C@H](Cn1ccnc1)NC(=O)c1cc(-c2ccccc2)on1 | 0.5 (≈ 1.36 µM)
34 | CC(C)COC(=O)[C@H](Cn1ccnc1)NC(=O)c1ccc(-c2ccccc2)s1 | > 16
35 | CC(C)OC(=O)[C@H](Cn1ccnc1)NC(=O)c1ccc(-c2ccccc2)s1 | 16 (≈ 41.7 µM)
36 | CC(C)COC(=O)[C@H](Cn1ccnc1)NC(=O)c1csc(-c2ccccc2)n1 | > 16
37 | CC(C)COC(=O)[C@H](Cn1ccnc1)NC(=O)c1ccc(-c2ccccc2)o1 | > 16
38 | CC(C)OC(=O)[C@H](Cn1ccnc1)NC(=O)c1cnc(-c2ccccc2)nc1 | 8 (≈ 21.1 µM)
39 | CC(C)OC(=O)[C@H](Cn1ccnc1)NC(=O)c1ccc(-c2ccccc2)o1 | > 16
40 | CC(C)OC(=O)[C@H](Cn1ccnc1)NC(=O)c1nc(-c2ccccc2)cs1 | 2 (≈ 5.2 µM)
41 | CC(C)OC(=O)[C@H](Cn1ccnc1)NC(=O)c1cc(-c2ccc(F)cc2)on1 | 2 (≈ 5.18 µM)
42 | CC(C)COC(=O)[C@H](Cn1ccnc1)NC(=O)c1cc(-c2ccc(Br)cc2)on1 | 2 (≈ 4.34 µM)
43 | CC(C)COC(=O)[C@H](Cn1ccnc1)NC(=O)c1cnc(-c2ccccc2)nc1 | 2 (≈ 5.08 µM)
44 | Cc1cc(C(=O)N[C@@H](Cn2ccnc2)C(=O)OC(C)C)nn1-c1ccccc1 | > 16
45 | CCC(C)n1ncn(-c2ccc(N3CCN(c4ccc(OCC5COC(Cn6cncn6)(c6ccc(Cl)cc6Cl)O5)cc4)CC3)cc2)c1=O (stereo not given) [ITRACONAZOLE] | 1 (≈ 1.42 µM)

Test system: Aspergillus fumigatus
Assay: Antifungal activity against Aspergillus fumigatus GIM 3.524 by broth microdilution method
Format: functional
How it was run: as §1

Row | SMILES | MIC [µg/mL]
46 | CC(C)OC(=O)[C@H](Cn1ccnc1)NC(=O)c1csc(-c2ccccc2)n1 | > 16
47 | Cc1ccc(-c2cc(C(=O)N[C@@H](Cn3ccnc3)C(=O)OCC(C)C)no2)cc1 | 8 (≈ 20.2 µM)
48 | CC(C)OC(=O)[C@H](Cn1ccnc1)NC(=O)c1cc(-c2ccccc2)on1 | 4 (≈ 10.9 µM)
49 | CC(C)COC(=O)[C@H](Cn1ccnc1)NC(=O)c1ccc(-c2ccccc2)s1 | > 16
50 | CC(C)OC(=O)[C@H](Cn1ccnc1)NC(=O)c1ccc(-c2ccccc2)s1 | > 16
51 | CC(C)COC(=O)[C@H](Cn1ccnc1)NC(=O)c1csc(-c2ccccc2)n1 | > 16
52 | CC(C)COC(=O)[C@H](Cn1ccnc1)NC(=O)c1ccc(-c2ccccc2)o1 | > 16
53 | CC(C)OC(=O)[C@H](Cn1ccnc1)NC(=O)c1cnc(-c2ccccc2)nc1 | > 16
54 | CC(C)OC(=O)[C@H](Cn1ccnc1)NC(=O)c1ccc(-c2ccccc2)o1 | > 16
55 | CC(C)OC(=O)[C@H](Cn1ccnc1)NC(=O)c1nc(-c2ccccc2)cs1 | > 16
56 | CC(C)OC(=O)[C@H](Cn1ccnc1)NC(=O)c1cc(-c2ccc(F)cc2)on1 | 8 (≈ 20.7 µM)
57 | CC(C)COC(=O)[C@H](Cn1ccnc1)NC(=O)c1cc(-c2ccc(Br)cc2)on1 | > 16
58 | CC(C)COC(=O)[C@H](Cn1ccnc1)NC(=O)c1cnc(-c2ccccc2)nc1 | > 16
59 | Cc1cc(C(=O)N[C@@H](Cn2ccnc2)C(=O)OC(C)C)nn1-c1ccccc1 | > 16
60 | CCC(C)n1ncn(-c2ccc(N3CCN(c4ccc(OCC5COC(Cn6cncn6)(c6ccc(Cl)cc6Cl)O5)cc4)CC3)cc2)c1=O (stereo not given) [ITRACONAZOLE] | 1 (≈ 1.42 µM)

Test system: Candida albicans
Assay: Antifungal activity against Candida albicans CPCC 400523 by broth microdilution method
Format: functional
How it was run: as §1

Row | SMILES | MIC [µg/mL]
61 | CC(C)OC(=O)[C@H](Cn1ccnc1)NC(=O)c1csc(-c2ccccc2)n1 | > 16
62 | Cc1ccc(-c2cc(C(=O)N[C@@H](Cn3ccnc3)C(=O)OCC(C)C)no2)cc1 | 0.5 (≈ 1.26 µM)
63 | CC(C)OC(=O)[C@H](Cn1ccnc1)NC(=O)c1cc(-c2ccccc2)on1 | 0.5 (≈ 1.36 µM)
64 | CC(C)COC(=O)[C@H](Cn1ccnc1)NC(=O)c1ccc(-c2ccccc2)s1 | 4 (≈ 10.1 µM)
65 | CC(C)OC(=O)[C@H](Cn1ccnc1)NC(=O)c1ccc(-c2ccccc2)s1 | 8 (≈ 20.9 µM)
66 | CC(C)COC(=O)[C@H](Cn1ccnc1)NC(=O)c1csc(-c2ccccc2)n1 | > 16
67 | CC(C)COC(=O)[C@H](Cn1ccnc1)NC(=O)c1ccc(-c2ccccc2)o1 | > 16
68 | CC(C)OC(=O)[C@H](Cn1ccnc1)NC(=O)c1cnc(-c2ccccc2)nc1 | 1 (≈ 2.64 µM)
69 | CC(C)OC(=O)[C@H](Cn1ccnc1)NC(=O)c1ccc(-c2ccccc2)o1 | > 16
70 | CC(C)OC(=O)[C@H](Cn1ccnc1)NC(=O)c1nc(-c2ccccc2)cs1 | > 16
71 | CC(C)OC(=O)[C@H](Cn1ccnc1)NC(=O)c1cc(-c2ccc(F)cc2)on1 | 2 (≈ 5.18 µM)
72 | CC(C)COC(=O)[C@H](Cn1ccnc1)NC(=O)c1cc(-c2ccc(Br)cc2)on1 | 0.125 (≈ 0.271 µM)
73 | CC(C)COC(=O)[C@H](Cn1ccnc1)NC(=O)c1cnc(-c2ccccc2)nc1 | 0.5 (≈ 1.27 µM)
74 | Cc1cc(C(=O)N[C@@H](Cn2ccnc2)C(=O)OC(C)C)nn1-c1ccccc1 | > 16
75 | CCC(C)n1ncn(-c2ccc(N3CCN(c4ccc(OCC5COC(Cn6cncn6)(c6ccc(Cl)cc6Cl)O5)cc4)CC3)cc2)c1=O (stereo not given) [ITRACONAZOLE] | 0.125 (≈ 0.177 µM)
